Measured values published in ChEMBL document CHEMBL3588840, “An Isoflavone from Leiophyllum buxifolium and Its Antiproliferative Effect” (J Nat Prod, 2015).

How the values were obtained:
Artemia salina = assay: Cytotoxicity against Artemia salina assessed as induction of shrimp mortality incubated for 24 hrs; format: functional; conditions: for LC50: read-out: LD50 (the source's name)
MDA-MB-231 = assay: Antiproliferative activity against human MDA-MB-231 cells assessed as inhibition of cell proliferation incubated for 72 hrs by SRB assay; format: functional, cell-based; conditions: MDA-MB-231, 72 h
In short: (§1)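 Seeded at 1 × 10^4 cells/well (MCF-7: EMEM + 10% FBS; MDA-MB-231: EMEM + 10% NuSerum; NIH3T3: DMEM + 5% NuSerum + 1% antibiotics). Exposed to 1.25–40 μM final (DMSO stock diluted in water) for 72 h at 37 °C, 5% CO2. Day-0 plate used. Fixed with TCA (10% final, 4 °C, 1 h), stained with 0.4% SRB, dye dissolved in 10 mM Tris. IC50 derived. Podophyllotoxin and 0.5% DMSO as controls.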

MCF7 = assay: Antiproliferative activity against human MCF7 cells assessed as inhibition of cell proliferation incubated for 72 hrs by SRB assay; format: functional, cell-based; conditions: MCF7, 72 h; in short: as §1
[1] = Antiproliferative activity against mouse NIH/3T3 cells assessed as inhibition of cell proliferation incubated for 72 hrs by SRB assay; format: cell-based; conditions: NIH3T3, 72 h; in short: as §1

| SMILES | Activity (Artemia salina) | LC50 (Artemia salina) [µM] | IC50 (MDA-MB-231) [µM] | IC50 (MCF7) [µM] | IC50 [1] [µM] |
| --- | --- | --- | --- | --- | --- |
| COc1c(C)c(O)c2c(=O)c(-c3ccc(O)cc3)coc2c1C | Dose-dependent effect | 20.2 | 7 | > 40 | > 40 |
| COc1c(C)c(O)c2c(=O)cc(-c3ccc(O)cc3)oc2c1C [SIDEROXYLIN] | Dose-dependent effect | 80.1 | 36.9 | 14.7 | > 40 |
| COc1cc([C@@H]2c3cc4c(cc3[C@H](O)[C@H]3COC(=O)[C@H]23)OCO4)cc(OC)c1OC [PODOFILOX] |  |  | 0.079 |  | 0.084 |
